{
  "source": "ChEMBL document CHEMBL3872254",
  "about": "“Design, synthesis and biological evaluation of alkylamino biphenylamides as Hsp90 C-terminal inhibitors” (Bioorg Med Chem, 2017)",
  "note": "Active and inactive are the calls of the source. The calls are words filed in the database; no cut-off is given here.",
  "data": [
    {"target": "T1, Heat shock protein HSP90 (Homo sapiens) (UniProt P07900+P08238)", "experiment": "Inhibition of C-terminal Hsp90 in human PC3MM2 cells assessed as decrease in Hsp90-dependent refolding of thermally denatured luciferase at 0.1 to 100 uM", "type": "cell-based", "conditions": "not given", "in_short": "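Hsp90-dependent luciferase refolding measured in PC3-MM2 cells; compounds tested at 0.1−100 μM against DMSO vehicle, with a reference Hsp90 inhibitor as positive control.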", "values": [
      {"compound": "COc1cccc(-c2cc(C(=O)Nc3ccc(-c4ccc(OC5CCN(C)CC5)cc4OCCN(C)C)cc3)ccc2OC)c1", "inhibition": "Active"},
      {"compound": "COc1cccc(-c2cc(C(=O)Nc3ccc(-c4ccc(OC5CCN(C)CC5)cc4OCCCN(C)C)cc3)ccc2OC)c1", "inhibition": "Active"}
    ]},
    {"system": "not listed separately", "experiment": "Anti-proliferative activity against human SKBR3 cells over-expressing Her2 measured after 72 hrs by MTS/PMS assay", "type": "functional, cell-based", "conditions": "SK-BR-3, 72 h", "in_short": "(§1)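 Cells grown in 1:1 Advanced DMEM/F12 with non-essential amino acids, 2 mM L-glutamine, penicillin/streptomycin, 10% FBS, 37 °C, 5% CO2; seeded 2000/well, attached overnight. Compound added in DMSO (1% final), 72 h incubation; viable cells by MTS/PMS. 1% DMSO wells set as 100% proliferation; IC50 from separate experiments run in triplicate, mean ± SD of at least two experiments.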", "units": {"IC50": "µM"}, "values": [
      {"compound": "COc1cccc(-c2cc(C(=O)Nc3ccc(-c4ccc(OC5CCN(C)CC5)cc4)cc3)ccc2OC)c1", "IC50": 0.47},
      {"compound": "COc1cccc(-c2cc(C(=O)Nc3ccc(-c4ccc(OC5CCN(C)CC5)cc4OCCCN4C(=O)c5ccccc5C4=O)cc3)ccc2OC)c1", "IC50": 3.13},
      {"compound": "COc1cccc(-c2cc(C(=O)Nc3ccc(-c4ccc(OC5CCN(C)CC5)cc4)c(O)c3)ccc2OC)c1", "IC50": 3.43},
      {"compound": "COc1cccc(-c2cc(C(=O)Nc3ccc(-c4ccc(OC5CCN(C)CC5)cc4)c(OCCCN(C)C)c3)ccc2OC)c1", "IC50": 0.55},
      {"compound": "COc1cccc(-c2cc(C(=O)Nc3ccc(-c4ccc(OC5CCN(C)CC5)cc4)cc3OCCCN(C)C)ccc2OC)c1", "IC50": 0.69},
      {"compound": "COc1cccc(-c2cc(C(=O)Nc3ccc(-c4ccc(OC5CCN(C)CC5)cc4OCCCOC(C)=O)cc3)ccc2OC)c1", "IC50": 1.96},
      {"compound": "COc1cccc(-c2cc(C(=O)Nc3ccc(-c4ccc(OC5CCN(C)CC5)cc4OCCN(C)C)cc3)ccc2OC)c1", "IC50": 0.39},
      {"compound": "COc1cccc(-c2cc(C(=O)Nc3ccc(-c4ccc(OC5CCN(C)CC5)cc4)c(OCCN(C)C)c3)ccc2OC)c1", "IC50": 0.65},
      {"compound": "COc1cccc(-c2cc(C(=O)Nc3ccc(-c4ccc(OC5CCN(C)CC5)cc4)cc3OCCN(C)C)ccc2OC)c1", "IC50": 0.84},
      {"compound": "COc1cccc(-c2cc(C(=O)Nc3ccc(-c4ccc(OC5CCN(C)CC5)cc4OCCCO)cc3)ccc2OC)c1", "IC50": 3.87},
      {"compound": "COc1cccc(-c2cc(C(=O)Nc3ccc(-c4ccc(OC5CCN(C)CC5)cc4O)cc3)ccc2OC)c1", "IC50": 3.55},
      {"compound": "COCOc1cc(-c2ccc(NC(=O)c3ccc(OC)c(-c4cccc(OC)c4)c3)cc2)ccc1OC1CCN(C)CC1", "IC50": 0.82},
      {"compound": "COc1cccc(-c2cc(C(=O)Nc3ccc(-c4ccc(OC5CCN(C)CC5)c(O)c4)cc3)ccc2OC)c1", "IC50": 1.56},
      {"compound": "COc1cccc(-c2cc(C(=O)Nc3ccc(-c4ccc(OC5CCN(C)CC5)cc4OC4CCCCC4)cc3)ccc2OC)c1", "IC50": 3.24},
      {"compound": "COc1cccc(-c2cc(C(=O)Nc3ccc(-c4ccc(OC5CCN(C)CC5)c(OCCCN(C)C)c4)cc3)ccc2OC)c1", "IC50": 0.75},
      {"compound": "COc1cccc(-c2cc(C(=O)Nc3ccc(-c4ccc(OC5CCN(C)CC5)c(OCCN(C)C)c4)cc3)ccc2OC)c1", "IC50": 0.4},
      {"compound": "COc1cccc(-c2cc(C(=O)Nc3ccc(-c4ccc(OC5CCN(C)CC5)cc4OC4CCN(C)CC4)cc3)ccc2OC)c1", "IC50": 1.16},
      {"compound": "COc1cccc(-c2cc(C(=O)Nc3ccc(-c4ccc(OC5CCN(C)CC5)cc4OCCCCN(C)C)cc3)ccc2OC)c1", "IC50": 1.27},
      {"compound": "COCOc1cc(OC2CCN(C)CC2)ccc1-c1ccc(NC(=O)c2ccc(OC)c(-c3cccc(OC)c3)c2)cc1", "IC50": 1.14},
      {"compound": "COc1cccc(-c2cc(C(=O)Nc3ccc(-c4ccc(OC5CCN(C)CC5)cc4)cc3O)ccc2OC)c1", "IC50": 0.91},
      {"compound": "COc1cccc(-c2cc(C(=O)Nc3ccc(-c4ccc(OC5CCN(C)CC5)cc4OCCCN(C)C)cc3)ccc2OC)c1", "IC50": 0.34}
    ]},
    {"system": "not listed separately", "experiment": "Anti-proliferative activity against ER positive human MCF7 cells measured after 72 hrs by MTS/PMS assay", "type": "functional, cell-based", "conditions": "MCF7, 72 h", "in_short": "as §1", "units": {"IC50": "µM"}, "values": [
      {"compound": "COc1cccc(-c2cc(C(=O)Nc3ccc(-c4ccc(OC5CCN(C)CC5)cc4)cc3)ccc2OC)c1", "IC50": 0.71},
      {"compound": "COc1cccc(-c2cc(C(=O)Nc3ccc(-c4ccc(OC5CCN(C)CC5)cc4OCCCN4C(=O)c5ccccc5C4=O)cc3)ccc2OC)c1", "IC50": 1.43},
      {"compound": "COc1cccc(-c2cc(C(=O)Nc3ccc(-c4ccc(OC5CCN(C)CC5)cc4)c(O)c3)ccc2OC)c1", "IC50": 1.8},
      {"compound": "COc1cccc(-c2cc(C(=O)Nc3ccc(-c4ccc(OC5CCN(C)CC5)cc4)c(OCCCN(C)C)c3)ccc2OC)c1", "IC50": 0.67},
      {"compound": "COc1cccc(-c2cc(C(=O)Nc3ccc(-c4ccc(OC5CCN(C)CC5)cc4)cc3OCCCN(C)C)ccc2OC)c1", "IC50": 0.75},
      {"compound": "COc1cccc(-c2cc(C(=O)Nc3ccc(-c4ccc(OC5CCN(C)CC5)cc4OCCCOC(C)=O)cc3)ccc2OC)c1", "IC50": 2.49},
      {"compound": "COc1cccc(-c2cc(C(=O)Nc3ccc(-c4ccc(OC5CCN(C)CC5)cc4OCCN(C)C)cc3)ccc2OC)c1", "IC50": 1.04},
      {"compound": "COc1cccc(-c2cc(C(=O)Nc3ccc(-c4ccc(OC5CCN(C)CC5)cc4)c(OCCN(C)C)c3)ccc2OC)c1", "IC50": 0.79},
      {"compound": "COc1cccc(-c2cc(C(=O)Nc3ccc(-c4ccc(OC5CCN(C)CC5)cc4)cc3OCCN(C)C)ccc2OC)c1", "IC50": 0.81},
      {"compound": "COc1cccc(-c2cc(C(=O)Nc3ccc(-c4ccc(OC5CCN(C)CC5)cc4OCCCO)cc3)ccc2OC)c1", "IC50": 3.11},
      {"compound": "COc1cccc(-c2cc(C(=O)Nc3ccc(-c4ccc(OC5CCN(C)CC5)cc4O)cc3)ccc2OC)c1", "IC50": 4.07},
      {"compound": "COCOc1cc(-c2ccc(NC(=O)c3ccc(OC)c(-c4cccc(OC)c4)c3)cc2)ccc1OC1CCN(C)CC1", "IC50": 0.99},
      {"compound": "COc1cccc(-c2cc(C(=O)Nc3ccc(-c4ccc(OC5CCN(C)CC5)c(O)c4)cc3)ccc2OC)c1", "IC50": 1.22},
      {"compound": "COc1cccc(-c2cc(C(=O)Nc3ccc(-c4ccc(OC5CCN(C)CC5)cc4OC4CCCCC4)cc3)ccc2OC)c1", "IC50": 2.36},
      {"compound": "COc1cccc(-c2cc(C(=O)Nc3ccc(-c4ccc(OC5CCN(C)CC5)c(OCCCN(C)C)c4)cc3)ccc2OC)c1", "IC50": 1.05},
      {"compound": "COc1cccc(-c2cc(C(=O)Nc3ccc(-c4ccc(OC5CCN(C)CC5)c(OCCN(C)C)c4)cc3)ccc2OC)c1", "IC50": 0.7},
      {"compound": "COc1cccc(-c2cc(C(=O)Nc3ccc(-c4ccc(OC5CCN(C)CC5)cc4OC4CCN(C)CC4)cc3)ccc2OC)c1", "IC50": 2.54},
      {"compound": "COc1cccc(-c2cc(C(=O)Nc3ccc(-c4ccc(OC5CCN(C)CC5)cc4OCCCCN(C)C)cc3)ccc2OC)c1", "IC50": 1.12},
      {"compound": "COCOc1cc(OC2CCN(C)CC2)ccc1-c1ccc(NC(=O)c2ccc(OC)c(-c3cccc(OC)c3)c2)cc1", "IC50": 1.38},
      {"compound": "COc1cccc(-c2cc(C(=O)Nc3ccc(-c4ccc(OC5CCN(C)CC5)cc4)cc3O)ccc2OC)c1", "IC50": 0.71},
      {"compound": "COc1cccc(-c2cc(C(=O)Nc3ccc(-c4ccc(OC5CCN(C)CC5)cc4OCCCN(C)C)cc3)ccc2OC)c1", "IC50": 0.84}
    ]},
    {"target": "T1, Heat shock protein HSP90 (Homo sapiens)", "experiment": "Inhibition of C-terminal Hsp90 in human MCF7 cells assessed as degradation of Her2 measured after 24 hrs by Western blot method", "type": "cell-based", "conditions": "not given", "in_short": "(§2)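 MCF-7 cells cultured as for proliferation, exposed to compound in DMSO (1% final) for 24 h alongside geldanamycin 0.5 μM and DMSO controls. Harvested in cold PBS, lysed 1 h on ice in RIPA with 1 mM PMSF, 2 mM orthovanadate, protease inhibitors; cleared 14000g 10 min 4 °C. BCA-normalized 20 μg protein, reducing SDS-PAGE, nitrocellulose, specific antibodies, HRP secondary, chemiluminescence.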", "values": [
      {"compound": "COc1cccc(-c2cc(C(=O)Nc3ccc(-c4ccc(OC5CCN(C)CC5)cc4OCCCN(C)C)cc3)ccc2OC)c1", "inhibition": "Dose-dependent effect"}
    ]},
    {"target": "T1, Heat shock protein HSP90 (Homo sapiens)", "experiment": "Inhibition of C-terminal Hsp90 in human MCF7 cells assessed as degradation of Raf-1 measured after 24 hrs by Western blot method", "type": "cell-based", "conditions": "not given", "in_short": "as §2", "values": [
      {"compound": "COc1cccc(-c2cc(C(=O)Nc3ccc(-c4ccc(OC5CCN(C)CC5)cc4OCCCN(C)C)cc3)ccc2OC)c1", "inhibition": "Dose-dependent effect"}
    ]},
    {"target": "T1, Heat shock protein HSP90 (Homo sapiens)", "experiment": "Inhibition of C-terminal Hsp90 in human MCF7 cells assessed as degradation of Akt measured after 24 hrs by Western blot method", "type": "cell-based", "conditions": "not given", "in_short": "as §2", "values": [
      {"compound": "COc1cccc(-c2cc(C(=O)Nc3ccc(-c4ccc(OC5CCN(C)CC5)cc4OCCCN(C)C)cc3)ccc2OC)c1", "inhibition": "Dose-dependent effect"}
    ]},
    {"system": "not listed separately", "experiment": "Effect on actin expression in human MCF7 cells at 0.2 to 10 uM measured after 24 hrs by Western blot method", "type": "ADME, cell-based", "conditions": "mcf7, 24 h", "in_short": "as §2", "values": [
      {"compound": "COc1cccc(-c2cc(C(=O)Nc3ccc(-c4ccc(OC5CCN(C)CC5)cc4OCCCN(C)C)cc3)ccc2OC)c1", "Activity": "Non-Toxic"}
    ]}
  ]
}
